Series [1] has as its system BMOL-T. The series is described as follows: Antimigratory activity against mouse BMOL-T cells assessed as inhibition of cell migration at 10 uM incubated for 24 hrs by scratch wound healing assay. It is filed as functional, cell-based. In short, it runs like this: (§1)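 Wound healing in BMOL-T cells plated at 20,000/well in supplemented Williams' E medium and grown 24 h. Wounds made with a Woundmaker, then medium replaced with fresh medium holding compound or 0.1% DMSO vehicle. Live-cell imaging every 2 h over 24 h, read as average wound width (µm). n = 3, SEM.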

Series [2] in a line: Antimigratory activity against mouse BMOL-T cells assessed as inhibition of cell migration at 10 uM incubated for 16 hrs by scratch wound healing assay relative to control. It is filed as functional. In short, it runs like this:
as §1

Series [3] addresses T1, Transcription factor p65 (Mus musculus, UniProt Q04207). The experiment in a line: Inhibition of NFkB p65 phosphorylation in mouse BMOL-NT cells assessed as change in phosphorylated p65 level at 10 uM incubated for 6 hrs by immunofluorescent assay relative to control. It is filed as cell-based. Further details: scale not given: the % may be the effect or the level left. In outline:
(§2)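 BMOL cells in supplemented Williams' E medium were treated 6 h with compound or 0.1% DMSO vehicle. Fixed in 4% PFA, permeabilised with 0.1% Triton X-100, blocked, then incubated 18 h with anti-phospho-p65, -Akt or -STAT3, then secondary antibody 1 h and Hoechst. High-content imaging of per-cell intensity and nuclear:whole-cell ratio. Mean of two experiments, SD.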

The target in series [4] is Transcription factor p65 (Mus musculus) (UniProt Q04207). The series is described as follows: Inhibition of NFkB p65 phosphorylation in mouse BMOL-T cells assessed as change in phosphorylated p65 level at 10 uM incubated for 6 hrs by immunofluorescent assay relative to control. It is filed as cell-based. Further details: scale not given: the % may be the effect or the level left. In short, it runs like this: as §2
Chain of Transcription factor p65 (Mus musculus) (Q04207 whole entry): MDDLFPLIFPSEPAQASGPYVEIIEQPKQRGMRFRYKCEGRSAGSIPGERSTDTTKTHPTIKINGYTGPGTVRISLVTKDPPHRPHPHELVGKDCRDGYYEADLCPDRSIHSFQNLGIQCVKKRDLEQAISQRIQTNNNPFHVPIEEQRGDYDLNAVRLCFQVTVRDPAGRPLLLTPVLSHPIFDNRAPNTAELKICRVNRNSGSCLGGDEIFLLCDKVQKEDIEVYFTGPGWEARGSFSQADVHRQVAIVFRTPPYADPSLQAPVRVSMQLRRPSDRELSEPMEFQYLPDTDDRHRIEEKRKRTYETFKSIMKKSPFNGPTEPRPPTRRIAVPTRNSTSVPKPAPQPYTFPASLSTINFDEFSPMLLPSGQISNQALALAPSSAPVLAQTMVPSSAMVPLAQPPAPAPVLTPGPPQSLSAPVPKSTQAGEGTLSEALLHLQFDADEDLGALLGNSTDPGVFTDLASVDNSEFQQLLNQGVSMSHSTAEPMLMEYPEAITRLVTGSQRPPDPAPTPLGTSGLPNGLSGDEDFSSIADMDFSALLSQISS

Series [5] in a line: Inhibition of Akt phosphorylation in mouse BMOL-NT cells assessed as change in phosphorylated Akt level at 10 uM incubated for 6 hrs by immunofluorescent assay relative to control. It is filed as cell-based. Further details: scale not given: the % may be the effect or the level left. In outline:
as §2

Series [6] concerns BMOL-T. The series is described as follows: Inhibition of Akt phosphorylation in mouse BMOL-T cells assessed as change in phosphorylated Akt level at 10 uM incubated for 6 hrs by immunofluorescent assay relative to control. It is filed as cell-based. Further details: scale not given: the % may be the effect or the level left. In short, it runs like this:
as §2

Series [7] concerns the target T2, Signal transducer and activator of transcription 3 (Mus musculus, UniProt P42227). The experiment in a line: Inhibition of STAT3 phosphorylation in mouse BMOL-NT cells assessed as change in phosphorylated STAT3 level at 10 uM incubated for 6 hrs by immunofluorescence assay relative to control. Set-up: scale not given: the % may be the effect or the level left. It is filed as cell-based. In short, it runs like this:
as §2

The target of series [8] is Signal transducer and activator of transcription 3 (Mus musculus) (UniProt P42227). The experiment in a line: Inhibition of STAT3 phosphorylation in mouse BMOL-T cells assessed as change in phosphorylated STAT3 level at 10 uM incubated for 6 hrs by immunofluorescence assay relative to control. It is filed as cell-based. Further details: scale not given: the % may be the effect or the level left. In short, it runs like this:
as §2

The nature of series [9]: Antiproliferative activity against mouse BMOL-T cells assessed as cell growth inhibition at 10 uM measured every 4 hrs for 3 days by IncuCyte zoom live cell analysis relative to control. It is filed as functional. Conditions: 72 h, time 3 day.
The nature of series [10]: Selectivity for antiproliferative activity against mouse BMOL-T cells over mouse BMOL-NT cells at 10 uM measured every 4 hrs for 3 days by IncuCyte zoom live cell analysis. The conditions noted are these: time 3 day.
Series [11] can be described thus: (§3) Antiproliferative activity against mouse BMOL-T cells assessed as minimum concentration required for cell growth inhibition measured every 4 hrs for 3 days by IncuCyte zoom live cell analysis. It is filed as functional. Conditions: time 3 day. In outline: (§4)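 Dose series for BMOL-T proliferation: cells plated at 1000/well, compound added from 2× solutions (final 0.1% DMSO), imaged every 4 h for 3 days. Doubling time from the log-phase linear part of a log confluence vs time curve, expressed as % change over vehicle. n = 3, SEM.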

For series [12], the system named is BMOL-T. Described as §3. It is filed as functional. Conditions: time 3.0 day. In outline:
as §4

The nature of series [13]: Antiproliferative activity against mouse BMOL-NT cells assessed as cell growth inhibition at >10 uM measured every 4 hrs for 3 days by IncuCyte zoom live cell analysis. It is filed as cell-based. Conditions: 72 h, time 3 day.
The nature of series [14]: Selectivity for antiproliferative activity against mouse BMOL-T cells over mouse BMOL-NT cells at 26 uM measured every 4 hrs for 3 days by IncuCyte zoom live cell analysis. Conditions: time 3 day.
The target of series [15] is T1, Transcription factor p65. The experiment in a line: Inhibition of NFkB p65 nuclear translocation in mouse BMOL-NT cells assessed as change in nuclear p65 level at 10 uM incubated for 6 hrs by immunofluorescent assay relative to control. Further details: scale not given: the % may be the effect or the level left. It is filed as subcellular, Nucleus. In short, it runs like this: as §2

For series [16], the target named is Transcription factor p65 (Mus musculus) (UniProt Q04207). The experiment in a line: Inhibition of NFkB p65 nuclear translocation in mouse BMOL-T cells assessed as change in nuclear p65 level at 10 uM incubated for 6 hrs by immunofluorescent assay relative to control. It is filed as subcellular. Further details: scale not given: the % may be the effect or the level left. Conditions: Nucleus. In outline:
as §2

Series [17] is described as follows: Inhibition of Akt phosphorylation in mouse BMOL-NT cells assessed as change in nuclear phosphorylated Akt level at 10 uM incubated for 6 hrs by immunofluorescent assay relative to control. It is filed as subcellular, Nucleus. Further details: scale not given: the % may be the effect or the level left. In short, it runs like this: as §2
The test system of series [18] is BMOL-T. The series is described as follows: Inhibition of Akt phosphorylation in mouse BMOL-T cells assessed as change in nuclear phosphorylated Akt level at 10 uM incubated for 6 hrs by immunofluorescent assay relative to control. It is filed as subcellular. Further details: scale not given: the % may be the effect or the level left. The conditions noted are these: Nucleus. In outline: as §2

For series [19], the target named is T2, Signal transducer and activator of transcription 3. The series is described as follows: Inhibition of STAT3 phosphorylation in mouse BMOL-NT cells assessed as change in nuclear phosphorylated STAT3 level at 10 uM incubated for 6 hrs by immunofluorescence assay relative to control. It is filed as subcellular, Nucleus. Further details: scale not given: the % may be the effect or the level left. In short, it runs like this:
as §2

Series [20] concerns the target Signal transducer and activator of transcription 3 (Mus musculus) (UniProt P42227). The series is described as follows: Inhibition of STAT3 phosphorylation in mouse BMOL-T cells assessed as change in nuclear phosphorylated STAT3 level at 10 uM incubated for 6 hrs by immunofluorescence assay relative to control. It is filed as subcellular. Set-up: scale not given: the % may be the effect or the level left. The conditions noted are these: Nucleus. In outline:
as §2

The subject of series [21] is BMOL-T. The series is described as follows: Effect on STAT3 expression in mouse BMOL-T cells at 10 uM by AlphaLISA assay. It is filed as functional, cell-based. In outline:
(§5)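 AlphaLISA in BMOL-T cells treated at 10 µM with 0.1% DMSO vehicle as control. Read as normalised fluorescence for total STAT3, or as the ratio of total STAT3 to p-STAT3. n ≥ 3, SEM. Significance by ANOVA with Dunnett's test.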
For orientation: In Alpha technology, singlet oxygen from a donor bead excites a nearby acceptor bead.

Series [22] can be described thus: Antiproliferative activity against mouse BMOL-NT cells assessed as cell growth by measuring doubling time at 10 uM measured every 4 hrs for 3 days by IncuCyte zoom live cell analysis (reference value: 18 to 19 hrs). Conditions: 72 h, time 3 day. It is filed as cell-based.
Series [23] is described as follows: Antiproliferative activity against mouse BMOL-T cells assessed as cell growth by measuring doubling time at 10 uM measured every 4 hrs for 3 days by IncuCyte zoom live cell analysis (reference value: 14.3 to 15 hrs). It is filed as functional. The conditions noted are these: time 3 day.
The target in series [24] is Signal transducer and activator of transcription 3 (Mus musculus) (UniProt P42227). The series is described as follows: Inhibition of STAT3 phosphorylation in mouse BMOL-T cells at 10 uM by AlphaLISA assay. It is filed as cell-based. In outline:
as §5

A short description of series [25]: Antiproliferative activity against mouse BMOL-NT cells assessed as change in doubling time at 10 uM measured every 4 hrs for 3 days by IncuCyte zoom live cell analysis relative to control. It is filed as cell-based. Conditions: 72 h, time 3 day.
Series [26] is described as follows: Antiproliferative activity against mouse BMOL-T cells assessed as change in doubling time at 10 uM measured every 4 hrs for 3 days by IncuCyte zoom live cell analysis relative to control. It is filed as functional. Conditions: time 3 day.
Series [27] in a line: Antiproliferative activity against mouse BMOL-NT cells assessed as cell growth inhibition at 14 to 26 uM measured every 4 hrs for 3 days by IncuCyte zoom live cell analysis. It is filed as cell-based. Conditions: 72 h, dose 14-26 µM, time 3 day.

Molecules are shown by their SMILES. Active and inactive are the calls of the source. The rule behind the calls is not given here.

The results in this text go back to ChEMBL document CHEMBL4814031, “In pursuit of a selective hepatocellular carcinoma therapeutic agent: Novel thalidomide derivatives with antiproliferative, antimigratory and STAT3 inhibitory properties” (Eur J Med Chem, 2021).

Chain of Signal transducer and activator of transcription 3 (Mus musculus) (P42227 whole entry): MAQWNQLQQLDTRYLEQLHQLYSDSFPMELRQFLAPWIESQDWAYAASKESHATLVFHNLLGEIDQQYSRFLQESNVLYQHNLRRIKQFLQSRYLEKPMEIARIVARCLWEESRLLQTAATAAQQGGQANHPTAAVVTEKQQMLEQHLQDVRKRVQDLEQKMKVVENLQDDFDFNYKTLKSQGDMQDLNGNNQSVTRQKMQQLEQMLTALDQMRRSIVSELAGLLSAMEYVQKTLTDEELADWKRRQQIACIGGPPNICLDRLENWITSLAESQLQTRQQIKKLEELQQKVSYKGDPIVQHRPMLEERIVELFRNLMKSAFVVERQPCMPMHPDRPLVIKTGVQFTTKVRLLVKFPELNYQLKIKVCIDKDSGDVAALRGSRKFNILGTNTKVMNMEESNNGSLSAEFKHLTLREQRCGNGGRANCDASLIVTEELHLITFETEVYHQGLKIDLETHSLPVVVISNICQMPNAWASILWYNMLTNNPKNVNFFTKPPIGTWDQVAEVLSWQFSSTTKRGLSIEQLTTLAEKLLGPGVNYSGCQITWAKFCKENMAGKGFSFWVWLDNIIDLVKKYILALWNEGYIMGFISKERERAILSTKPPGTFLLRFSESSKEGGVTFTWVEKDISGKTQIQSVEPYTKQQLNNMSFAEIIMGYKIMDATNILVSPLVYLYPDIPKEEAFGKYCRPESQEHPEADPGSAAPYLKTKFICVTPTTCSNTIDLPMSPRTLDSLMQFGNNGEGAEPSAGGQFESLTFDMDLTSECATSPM
T2 sequence (P42227 whole entry): as above
T1 sequence (Q04207 whole entry): as the sequence (Q04207 whole entry) above

The term inhibition denotes the change of the read-out against control, counted positive when it falls. For `CC(C)(C)c1ccc(Nc2cccc3c2C(=O)N(C2CCC(=O)NC2=O)C3=O)cc1` (stereo not given), the outcome with BMOL-T [1] was Active. Further, the inhibition at 10 µM in series [2] turned out to be 94%; in series [9], 31%. The Activity on Transcription factor p65 [3] was -1%; in series [4] it was -7%; in series [5] it was 4%; with BMOL-T [6], 4%; in series [7] it was -4%; in series [8] it was -7%. For the same molecule, the Activity entry with BMOL-T [12] is “Dose-Dependent Effect”; in series [13] it was “Toxic”; at Transcription factor p65 [15], -11%; in series [16], -9%; in series [17], -10%; in the series with BMOL-T [18], 4%. The Activity was -13% in series [19] and -10% in series [20]. Further, the Selectivity ratio came to 23 in series [10] and 3 in series [14]. In addition, in [11], the MAC turned out to be 4 µM. Further, in the series with BMOL-T [21], the outcome was inactive.

As for `Nc1cccc2c1CN(C1CCC(=O)NC1=O)C2=O` (stereo not given) [LENALIDOMIDE], the Time is 18 h in series [22] and 15 h in series [23]. Moreover, the inhibition at 10 µM in series [2] amounted to 20%. Moreover, the Activity was 13% on Transcription factor p65 [3]; -5% in [4]; 0% in series [5]; -9% in the series with BMOL-T [6]; 2% in [7]; -4% in [8]. The Activity on Transcription factor p65 [15] was -9%; in series [16], 7%; in series [17] it was -6%; with BMOL-T [18] it was -16%; in series [19], -3%; in [20], 3%. Moreover, the result in the series on BMOL-T [21] was inactive.

Take `CN1C(=O)CCC(N2C(=O)c3cccc(Sc4ccc(C(C)(C)C)cc4)c3C2=O)C1=O` (stereo not given): the results for the Time in series [22] and in series [23] were 24 h and 16.3 h, respectively. Further, in series [24], the inhibition entry was “inactive”. Further, the results for the Activity in [25] and in [26] were 26% and 14%, respectively. Moreover, the outcome with BMOL-T [21] was inactive.

In the case of `CC(C)(C)c1ccc(Sc2cccc3c2C(=O)N(C2CCC(=O)NC2=O)C3=O)cc1` (stereo not given), the outcome in the series with BMOL-T [1] was Active. Further, the inhibition at 10 µM was determined as 80% in series [2] and 36% in [9]. Besides, the Activity is 0% at Transcription factor p65 [3]; -13% in [4]; 0% in series [5]; -3% with BMOL-T [6]; -5% in series [7]; -22% in series [8]. Further, the Activity entry with BMOL-T [12] was “Dose-Dependent Effect”; in series [13], “Toxic”; in series [27], “Toxic”; on Transcription factor p65 [15], 11%; in series [16] it was -23%; in [17], -25%. Moreover, the Activity with BMOL-T [18] is -19%; in series [19] it was -8%; in series [20], -16%. Moreover, the Selectivity ratio in series [10] and in [14] was 9 throughout. Moreover, the MAC in [11] was <6 µM. For the same molecule, in the series with BMOL-T [21], the outcome was inactive.
